Results: ChEMBL document CHEMBL1165950, “Design and synthesis of new potent anticancer pyrazoles with high FLT3 kinase inhibitory selectivity” (Bioorg Med Chem, 2010)

Key:
Format in all cases: functional
NCI-H522 = assay: Cytotoxicity against human NCI-H522 cells assessed as cell growth at 100 nM after 48 hrs by sulforhodamine B assay; settings: NCI-H522, 48 h, read-out: Activity
OVCAR-8 [1] = assay: Cytotoxicity against human OVCAR8 cells assessed as cell growth at 100 nM after 48 hrs by sulforhodamine B assay; settings: OVCAR-8, 48 h, read-out: Activity
CAKI-1 [2] = assay: Cytotoxicity against human Caki1 cells assessed as cell growth at 100 nM after 48 hrs by sulforhodamine B assay; settings: CAKI-1, 48 h, read-out: Activity
A498 = assay: Cytotoxicity against human A498 cells assessed as cell growth at 10 uM; settings: read-out: Activity
Summary of the method: (§1)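 Single-dose NCI-60 screen at 10 µM. Cells were grown in RPMI 1640 with 5% FBS and 2 mM L-glutamine, then treated for 48 h at 37 °C. Protein was measured by SRB staining with absorbance at 515 nm. Percentage growth was recorded, and inhibition percentage was calculated as 100 minus growth percentage.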

CAKI-1 [3] = assay: Cytotoxicity against human Caki1 cells assessed as cell growth at 10 uM; settings: read-out: Activity; summary of the method: as §1
UO-31 [4] = assay: Cytotoxicity against human UO31 cells assessed as cell growth at 10 uM; settings: read-out: Activity
Summary of the method: (§2)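 NCI-60 screen: cells grown in RPMI 1640 with 5% FBS and 2 mM L-glutamine, plated at 5000–40,000 cells/well according to doubling time, and preincubated 24 h at 37 °C, 5% CO2. The single 10 µM dose (DMSO stock) was added, then incubated 48 h. Cells were TCA-fixed and stained with 0.4% SRB, read at 515 nm, and growth % calculated against time-zero and control plates.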

LOX IMVI = assay: Cytotoxicity against human LOXIMVI cells assessed as cell growth at 1 uM after 48 hrs by sulforhodamine B assay; settings: read-out: Activity
SK-MEL-28 = assay: Cytotoxicity against human SK-MEL-28 cells assessed as cell growth at 0.01 uM after 48 hrs by sulforhodamine B assay; settings: SK-MEL-28, 48 h, read-out: Activity
RXF 393 = assay: Cytotoxicity against human RXF393 cells assessed as cell growth at 0.01 uM after 48 hrs by sulforhodamine B assay; settings: RXF 393, 48 h, read-out: Activity
NCI-H460 [5] = assay: Cytotoxicity against human NCI-H460 cells assessed as cell growth at 0.001 uM after 48 hrs by sulforhodamine B assay; settings: NCI-H460, 48 h, read-out: Activity
SW-620 = assay: Cytotoxicity against human SW620 cells assessed as cell growth at 0.001 uM after 48 hrs by sulforhodamine B assay; settings: SW-620, 48 h, read-out: Activity
UO-31 [6] = assay: Cytotoxicity against human UO31 cells assessed as cell growth at 0.001 uM after 48 hrs by sulforhodamine B assay; settings: UO-31, 48 h, read-out: Activity
MOLT-4 = assay: Growth inhibition of human MOLT4 cells after 48 hrs by sulforhodamine B assay; settings: MOLT-4, 48 h
Summary of the method: (§3)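 NCI 60-cell screen, five-dose mode. Cells grown in RPMI 1640 with 5% FBS and 2 mM L-glutamine and plated at 5000-40,000 cells/well according to doubling time. After 24 h preincubation, a Tz plate was TCA-fixed. Five concentrations (10-fold or 1/2 log dilutions) were applied for 48 h at 37 °C. SRB staining read at 515 nm. IC50 taken from [(Ti-Tz)/(C-Tz)]×100 = 50.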

KM12 = assay: Growth inhibition of human KM12 cells after 48 hrs by sulforhodamine B assay; settings: KM12, 48 h; summary of the method: as §3
SK-MEL-5 = assay: Growth inhibition of human SK-MEL-5 cells after 48 hrs by sulforhodamine B assay; settings: SK-MEL-5, 48 h; summary of the method: as §3
SK-OV-3 = assay: Growth inhibition of human SKOV3 cells after 48 hrs by sulforhodamine B assay; settings: SK-OV-3, 48 h; summary of the method: as §3
[7] = Cytotoxicity against human Hs 578T cells assessed as cell growth at 0.01 uM after 48 hrs by sulforhodamine B assay; settings: read-out: Activity
MDA-MB-468 [8] = assay: Cytotoxicity against human MDA-MB-468 cells assessed as cell growth at 0.01 uM after 48 hrs by sulforhodamine B assay; settings: MDA-MB-468, 48 h, read-out: Activity
K562 = assay: Cytotoxicity against human K562 cells assessed as cell growth at 100 nM after 48 hrs by sulforhodamine B assay; settings: K562, 48 h, read-out: Activity
CAKI-1 [9] = assay: Growth inhibition of human Caki1 cells after 48 hrs by sulforhodamine B assay; settings: CAKI-1, 48 h
Summary of the method: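 NCI five-dose SRB assay in RPMI 1640 with 5% FBS and 2 mM L-glutamine. Cells were preincubated 24 h, then exposed 48 h at 37 °C to five concentrations (10-fold or half-log serial dilutions from DMSO stocks). TCA fixation, SRB staining, and absorbance at 515 nm followed. IC50 was taken where [(Ti−Tz)/(C−Tz)]×100 = 50, with Tz as time-zero cell density.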

UACC-62 = assay: Cytotoxicity against human UACC62 cells assessed as cell growth at 1 uM after 48 hrs by sulforhodamine B assay; settings: UACC-62, 48 h, read-out: Activity
OVCAR-8 [10] = assay: Cytotoxicity against human OVCAR8 cells assessed as cell growth at 1 uM after 48 hrs by sulforhodamine B assay; settings: OVCAR-8, 48 h, read-out: Activity
786-0 = assay: Cytotoxicity against human 786-0 cells assessed as cell growth at 1 uM after 48 hrs by sulforhodamine B assay; settings: 786-0, 48 h, read-out: Activity
Summary of the method: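 NCI-60 five-dose screen. Cells were grown in RPMI 1640 with 5% FBS and 2 mM L-glutamine, plated at 5000–40,000 cells/well and preincubated for 24 h. Time-zero plates were TCA-fixed. DMSO-solubilized drug was added at five concentrations (10-fold or ½-log serial dilutions) for 48 h at 37 °C, 5% CO2. Cells were TCA-fixed, stained with 0.4% SRB and read at 515 nm. Percent growth used time-zero, control and test absorbances.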

T47D = assay: Cytotoxicity against human T47D cells assessed as cell growth at 1 uM after 48 hrs by sulforhodamine B assay; settings: read-out: Activity
NCI-H460 [11] = assay: Cytotoxicity against human NCI-H460 cells assessed as cell growth at 10 uM; settings: read-out: Activity; summary of the method: as §2
MDA-MB-468 [12] = assay: Cytotoxicity against human MDA-MB-468 cells assessed as cell growth at 1 uM after 48 hrs by sulforhodamine B assay; settings: MDA-MB-468, 48 h, read-out: Activity
OVCAR-8 [13] = assay: Cytotoxicity against human OVCAR8 cells assessed as cell growth at 10 uM after 48 hrs by sulforhodamine B assay; settings: OVCAR-8, 48 h, read-out: Activity
TK-10 = assay: Cytotoxicity against human TK10 cells assessed as cell growth at 10 uM after 48 hrs by sulforhodamine B assay; settings: TK-10, 48 h, read-out: Activity
[14] = read-out: LC50 (the source's name)

COc1cc(C)cc(-c2nn(CC#N)cc2-c2ccc(-c3cccc(C(C)=O)c3)nc2)c1
growth at 0.1 µM (NCI-H522): 68% | growth at 0.1 µM (OVCAR-8 [1]): 86% | growth at 0.1 µM (CAKI-1 [2]): 69% | growth at 10 µM (A498): 19.7% | growth at 10 µM (CAKI-1 [3]): 17.8% | growth at 10 µM (UO-31 [4]): 33.8% | growth at 1 µM (LOX IMVI): 23% | growth at 0.01 µM (SK-MEL-28): 93% | growth at 0.01 µM (RXF 393): 89% | growth at 0.001 µM (NCI-H460 [5]): 104% | growth at 0.001 µM (SW-620): 96% | growth at 0.001 µM (UO-31 [6]): 86% | GI50 (MOLT-4): 3.35 µM | LC50 (MOLT-4): > 100 µM | TGI (MOLT-4): > 100 µM | GI50 (KM12): 2230 nM | TGI (KM12): 13.9 µM | CC50 (KM12; [14]): > 100 µM | GI50 (SK-MEL-5): 1540 nM | TGI (SK-MEL-5): 6.79 µM | CC50 (SK-MEL-5; [14]): 39.8 µM | GI50 (SK-OV-3): 3.13 µM | TGI (SK-OV-3): 9.1 µM | CC50 (SK-OV-3; [14]): > 100 µM | growth at 0.01 µM [7]: 100% | growth at 0.01 µM (MDA-MB-468 [8]): 82% | growth at 0.1 µM (K562): 27% | GI50 (CAKI-1 [9]): 1910 nM | TGI (CAKI-1 [9]): 10.5 µM | CC50 (CAKI-1 [9]; [14]): > 100 µM | growth at 1 µM (UACC-62): 38% | growth at 1 µM (OVCAR-8 [10]): 14% | growth at 1 µM (786-0): 15% | growth at 1 µM (T47D): -7% | growth at 10 µM (NCI-H460 [11]): 17.4% | growth at 1 µM (MDA-MB-468 [12]): -42% | growth at 10 µM (OVCAR-8 [13]): -11% | growth at 10 µM (TK-10): -29%
